Data set [1] deals with T1, Oxysterols receptor LXR-alpha/beta (Mus musculus) (UniProt Q9Z0Y9+Q60644). Kind of data set: Inhibition of T0901317-induced LXR-alpha/beta transactivation in mouse RAW264.7 cells assessed as reduction in ABCA1 mRNA expression at 10 uM after 3 hrs by RT-PCR method. It is filed as cell-based. In outline: (§1)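 RAW 264.7 macrophages pretreated 1 h with T0901317 (0.01–10 μM, or 1 μM), or left in medium, then luteolin 10, 25 or 50 μM for 3 h. ABCA1 mRNA by SYBR-Green real-time RT-PCR, normalised to HPRT1. Pfaffl fold change versus medium control or the T0901317-treated sample. Three independent experiments in duplicate, mean ± SEM. One-way ANOVA with Dunnett's test.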

Data set [2] concerns the target T2, Oxysterols receptor LXR-alpha (Homo sapiens) (UniProt Q13133).
T2 sequence (whole entry): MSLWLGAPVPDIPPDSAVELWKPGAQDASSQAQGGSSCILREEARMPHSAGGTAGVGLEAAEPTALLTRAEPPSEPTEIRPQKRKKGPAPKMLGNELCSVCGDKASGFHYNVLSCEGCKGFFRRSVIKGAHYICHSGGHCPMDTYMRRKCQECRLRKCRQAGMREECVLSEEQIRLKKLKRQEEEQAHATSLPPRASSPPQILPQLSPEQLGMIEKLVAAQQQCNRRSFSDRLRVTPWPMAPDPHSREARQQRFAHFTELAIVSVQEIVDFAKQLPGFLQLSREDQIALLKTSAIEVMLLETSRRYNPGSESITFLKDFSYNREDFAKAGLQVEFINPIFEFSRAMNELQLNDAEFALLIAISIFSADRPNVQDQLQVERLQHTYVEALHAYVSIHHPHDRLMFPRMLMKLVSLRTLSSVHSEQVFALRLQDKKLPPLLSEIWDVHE
Kind of data set: Inhibition of T0901317-induced human LXR-alpha transcriptional activity after 22 hrs by cell based luciferase reporter gene assay. A digest of the protocol: (§2)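 Commercial LXRα or LXRβ luciferase reporter cells (nonhuman mammalian) kept in medium or given T0901317 0.01–10 μM, alone or with luteolin 10, 25 or 50 μM, for 22 h. Luminescence read per kit instructions, 500 ms read time. RLU plotted against log T0901317 concentration.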

The target in data set [3] is T3, Oxysterols receptor LXR-beta (Homo sapiens) (UniProt P55055).
T3 sequence (whole entry): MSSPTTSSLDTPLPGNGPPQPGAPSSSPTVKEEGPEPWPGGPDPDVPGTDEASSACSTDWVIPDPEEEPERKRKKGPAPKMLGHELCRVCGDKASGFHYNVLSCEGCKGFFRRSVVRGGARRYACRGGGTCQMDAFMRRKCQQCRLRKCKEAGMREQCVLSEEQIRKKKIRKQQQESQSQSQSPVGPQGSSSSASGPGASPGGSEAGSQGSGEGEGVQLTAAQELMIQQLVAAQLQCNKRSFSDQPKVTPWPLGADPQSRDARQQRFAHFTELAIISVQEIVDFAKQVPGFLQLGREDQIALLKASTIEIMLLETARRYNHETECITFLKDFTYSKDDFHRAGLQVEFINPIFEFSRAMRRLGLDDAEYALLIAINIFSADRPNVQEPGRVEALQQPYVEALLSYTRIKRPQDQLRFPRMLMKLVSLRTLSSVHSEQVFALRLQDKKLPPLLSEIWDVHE
Kind of data set: Inhibition of T0901317-induced human LXR-beta transcriptional activity after 22 hrs by cell based luciferase reporter gene assay. A digest of the protocol: as §2

The target in data set [4] is T2, Oxysterols receptor LXR-alpha (Homo sapiens). Briefly: Inhibition of T0901317-induced human LXR-alpha transcriptional activity at 10 uM after 22 hrs by cell based luciferase reporter gene assay. A digest of the protocol: as §2
The target of data set [5] is T3, Oxysterols receptor LXR-beta (Homo sapiens). Kind of data set: Inhibition of T0901317-induced human LXR-beta transcriptional activity at 10 uM after 22 hrs by cell based luciferase reporter gene assay. A digest of the protocol: as §2
Data set [6] concerns the target T2, Oxysterols receptor LXR-alpha (Homo sapiens). Kind of data set: Transactivation of human LXR-alpha at 10 to 50 uM after 22 hrs by cell based luciferase reporter gene assay. In outline: as §2
Data set [7] concerns the target T3, Oxysterols receptor LXR-beta (Homo sapiens). Briefly: Transactivation of human LXR-beta at 10 to 50 uM after 22 hrs by cell based luciferase reporter gene assay. In outline: as §2
Data set [8] addresses T4, Liver X receptor (Homo sapiens) (UniProt Q13133+P55055). Kind of data set: Inhibition of T0901317-induced LXR-alpha/beta transactivation in human HepG2 cells assessed as reduction in SREBP-1c mRNA expression at 50 uM after 12 hrs by RT-PCR method. It is filed as cell-based. A digest of the protocol:
(§3)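 HepG2 cells in low-glucose DMEM with 10% FBS, 37 °C, 5% CO2. Pretreated 1 h with T0901317 (0.01–10 μM, or 0.05 or 1 μM), or left in medium, then given luteolin 10, 25 or 50 μM for 12 h. Trizol RNA, SYBR-Green real-time RT-PCR for SREBP-1c, normalised to HPRT1. Pfaffl fold change versus medium control. Two independent experiments in duplicate, mean ± SEM.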

Data set [9] addresses T4, Liver X receptor (Homo sapiens). Briefly: Inhibition of T0901317-induced LXR-alpha/beta transactivation in human HepG2 cells assessed as reduction in SREBP-1c mRNA expression at 10 to 25 uM after 12 hrs by RT-PCR method. The format is cell-based. A digest of the protocol: as §3
Another data set concerns the target T5, Liver X receptor (Homo sapiens, UniProt Q13133+P55055).
T5 sequence (Q13133 whole entry): T2 sequence (whole entry)
T5 sequence (P55055 whole entry): T3 sequence (whole entry)
Briefly: Transactivation of LXR-alpha/beta in human HepG2 cells assessed as upregulation of SREBP-1c mRNA expression at 10 to 50 uM after 12 hrs by RT-PCR method. The format is cell-based. To be noted: hepg2, 12 h. In outline:
as §3

In data set [10] the test system is HepG2. Briefly: Cytotoxicity against human HepG2 cells assessed as reduction in cell viability at 10 to 50 uM after 12 hrs by MTT assay. To be noted: hepg2, 12 h. The format is cell-based. In outline:
(§4)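 Cells treated as in the RT-PCR assays (T0901317 pretreatment 1 h, then luteolin 10, 25 or 50 μM; 12 h for HepG2, 3 h for RAW 264.7). MTT added at 37 °C for 60 min (HepG2) or 15 min (RAW 264.7). Formazan dissolved in acidic 2-propanol and read at 570 nm, reference 620 nm.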

In data set [11] the test system is HepG2. Kind of data set: Inhibition of T0901317-induced lipid accumulation in human HepG2 cells at 50 uM preincubated for 1 hr followed by T0901317 addition measured after 24 hrs by Oil Red-O dye based microscopic analysis. The format is functional, cell-based. A digest of the protocol: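 HepG2 cells preincubated 1 h with luteolin 25 or 50 μM, then T0901317 5 μM added for 24 h. Fixed in 4% paraformaldehyde for 20 min at room temperature. Stained with Oil Red-O (0.6% stock diluted 6:4 with water) for 45 min at room temperature, washed, then imaged by microscopy; absorbance recorded.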

For data set [12], the target named is T1, Oxysterols receptor LXR-alpha/beta (Mus musculus). Kind of data set: Inhibition of T0901317-induced LXR-alpha/beta transactivation in mouse RAW264.7 cells assessed as reduction in ABCA1 mRNA expression at 25 uM after 3 hrs by RT-PCR method relative to control. The format is cell-based. In outline: as §1
Data set [13] has the same target. Kind of data set: Inhibition of T0901317-induced LXR-alpha/beta transactivation in mouse RAW264.7 cells assessed as reduction in ABCA1 mRNA expression at 50 uM after 3 hrs by RT-PCR method relative to control. It is filed as cell-based. In outline:
as §1

For data set [14] the target is unchanged. Kind of data set: Inhibition of T0901317-induced LXR-alpha/beta transactivation in mouse RAW264.7 cells assessed as reduction in ABCA1 mRNA expression after 3 hrs by RT-PCR method. It is filed as cell-based. In outline:
as §1

Data set [15] deals with T6, Oxysterols receptor LXR-alpha/beta (Mus musculus, UniProt Q9Z0Y9+Q60644).
T6 sequence (Q9Z0Y9 whole entry): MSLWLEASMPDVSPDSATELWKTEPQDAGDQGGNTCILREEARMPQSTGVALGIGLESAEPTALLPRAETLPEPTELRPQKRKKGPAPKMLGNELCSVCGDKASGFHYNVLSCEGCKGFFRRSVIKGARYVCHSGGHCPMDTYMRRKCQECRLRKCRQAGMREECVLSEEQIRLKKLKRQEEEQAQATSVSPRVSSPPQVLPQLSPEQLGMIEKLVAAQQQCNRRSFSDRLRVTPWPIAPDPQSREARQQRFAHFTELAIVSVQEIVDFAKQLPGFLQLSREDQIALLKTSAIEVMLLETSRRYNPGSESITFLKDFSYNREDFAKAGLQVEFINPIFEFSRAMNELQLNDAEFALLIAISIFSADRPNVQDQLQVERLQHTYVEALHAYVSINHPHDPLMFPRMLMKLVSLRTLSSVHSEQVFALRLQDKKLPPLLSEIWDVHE
T6 sequence (Q60644 whole entry): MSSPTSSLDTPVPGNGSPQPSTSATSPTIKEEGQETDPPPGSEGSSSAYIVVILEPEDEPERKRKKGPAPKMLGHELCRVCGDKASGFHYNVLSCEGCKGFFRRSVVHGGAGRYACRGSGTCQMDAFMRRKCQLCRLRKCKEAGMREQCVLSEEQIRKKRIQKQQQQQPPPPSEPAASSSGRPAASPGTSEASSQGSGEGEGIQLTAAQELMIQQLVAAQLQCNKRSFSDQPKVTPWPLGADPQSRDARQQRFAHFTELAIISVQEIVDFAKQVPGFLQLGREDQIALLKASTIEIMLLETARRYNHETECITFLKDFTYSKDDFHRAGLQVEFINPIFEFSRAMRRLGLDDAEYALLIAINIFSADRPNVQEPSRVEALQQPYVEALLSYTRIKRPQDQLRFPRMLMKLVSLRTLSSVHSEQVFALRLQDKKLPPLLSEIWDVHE
Kind of data set: Transactivation of LXR-alpha/beta in mouse RAW264.7 cells assessed as upregulation of ABCA1 mRNA expression at 10 to 50 uM after 3 hrs by RT-PCR method. It is filed as cell-based. The note with it: raw264.7, 3 h. In outline: as §1

Another data set concerns RAW264.7. Kind of data set: Cytotoxicity against mouse RAW264.7 cells assessed as reduction in cell viability at 10 to 50 uM after 3 hrs by MTT assay. The format is cell-based. The note with it: raw264.7, 3 h. A digest of the protocol:
as §4

Data set [16] relates to Mus musculus. Kind of data set: Antihyperlipidemic activity in ethanol-induced steatosis C57BL/6 mouse model assessed as inhibition of serum triacylglycerol level at 50 mg/kg, po administered daily through oral gavage for 2 weeks by colorimetric method relative to control. The note with it: C57BL/6, po, 336 h. It is filed as functional.
Data set [17] relates to Mus musculus. Kind of data set: Antihyperlipidemic activity in ethanol-induced steatosis C57BL/6 mouse model assessed as inhibition of serum LDL cholesterol level at 50 mg/kg, po administered daily through oral gavage for 2 weeks by colorimetric method relative to control. It is filed as functional. The note with it: C57BL/6, po, 336 h.

These results are taken from ChEMBL document CHEMBL4428033, “The Flavone Luteolin Inhibits Liver X Receptor Activation” (J Nat Prod, 2016).

Structures are written as SMILES. Activity calls are given as the source filed them. The calls are words filed in the database; no cut-off is given here.

As to `O=c1cc(-c2ccc(O)c(O)c2)oc2cc(O)cc(O)c12` [LUTEOLIN], the inhibition entry in [1], in [4], in data set [5] and in [9] was “inactive” throughout. For the same compound, the inhibition entry is “Dose-dependent effect” in data set [2]; “Dose-dependent effect” in [3]; 41% in data set [12]; 64% in data set [13]; “Dose-dependent effect” in data set [14]. Moreover, the result in [6] and in [7] was inactive. Moreover, the inhibition entry (in data set [8]; in the data set with HepG2 [11]) was “Active” in each case. Moreover, the Activity result was “Not Active” on Liver X receptor, “Non-Toxic” in the data set on HepG2 [10], “Not Active” in data set [15] and “Non-Toxic” with RAW264.7. Also, the values for the inhibition in vivo at 50 mg/kg with Mus musculus [16] and with Mus musculus [17] were 22% and 52%, respectively.
